Experiments:
Eimeria maxima [1] = experiment: Anticococcidal activity against Eimeria maxima in Chick assessed as reduction in oocyte at 1.25 ppm relative to control; assay type: functional; design: scale not given: the % may be the effect or the level left
Procedure, shortened: (§1)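 Expanded Mini-Assay Coccidiosis (ExMAC) in chickens infected with E. tenella, E. acervulina, E. mitis and E. maxima. Compound given in the feed at the stated ppm. Efficacy for each species is scored 0 to 4 from the percent oocyst reduction relative to an untreated control. Where a compound was tested more than once, all values are reported.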

Eimeria acervulina [2] = experiment: Anticococcidal activity against Eimeria acervulina in Chick assessed as reduction in oocyte at 25 ppm relative to control; assay type: functional; design: scale not given: the % may be the effect or the level left; procedure, shortened: as §1
[3] = biological target: cGMP-dependent protein kinase (Eimeria tenella, UniProt Q8MMZ8); experiment: Inhibition of Eimeria tenella cGMP-dependent protein kinase by Ten_K assay
Procedure, shortened: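 Ten_K (Tenella Kinase) assay measuring inhibition of E. tenella PKG enzyme activity. Result expressed as the concentration giving 50% inhibition (IC50, nM). Where a compound was tested more than once, all values are reported.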

Eimeria mitis [4] = experiment: Anticococcidal activity against Eimeria mitis in Chick assessed as reduction in oocyte at 25 ppm relative to control; assay type: functional; design: scale not given: the % may be the effect or the level left; procedure, shortened: as §1
Eimeria acervulina [5] = experiment: Anticococcidal activity against Eimeria acervulina in Chick assessed as reduction in oocyte at 6.25 ppm relative to control; assay type: functional; design: scale not given: the % may be the effect or the level left; procedure, shortened: as §1
Eimeria mitis [6] = experiment: Anticococcidal activity against Eimeria mitis in Chick assessed as reduction in oocyte at 1.25 ppm relative to control; assay type: functional; design: scale not given: the % may be the effect or the level left; procedure, shortened: as §1
Eimeria acervulina [7] = experiment: Anticococcidal activity against Eimeria acervulina in Chick assessed as reduction in oocyte at 1.25 ppm relative to control; assay type: functional; design: scale not given: the % may be the effect or the level left; procedure, shortened: as §1
Eimeria maxima [8] = experiment: Anticococcidal activity against Eimeria maxima in Chick assessed as reduction in oocyte at 6.25 ppm relative to control; assay type: functional; design: scale not given: the % may be the effect or the level left; procedure, shortened: as §1
Eimeria maxima [9] = experiment: Anticococcidal activity against Eimeria maxima in Chick assessed as reduction in oocyte at 25 ppm relative to control; assay type: functional; design: scale not given: the % may be the effect or the level left; procedure, shortened: as §1
Eimeria tenella [10] = experiment: Anticococcidal activity against Eimeria tenella in Chick assessed as reduction in oocyte at 25 ppm relative to control; assay type: functional; design: scale not given: the % may be the effect or the level left; procedure, shortened: as §1
Eimeria tenella [11] = experiment: Anticococcidal activity against Eimeria tenella in Chick assessed as reduction in oocyte at 1.25 ppm relative to control; assay type: functional; design: scale not given: the % may be the effect or the level left; procedure, shortened: as §1
Eimeria tenella [12] = experiment: Anticococcidal activity against Eimeria tenella in Chick assessed as reduction in oocyte at 6.25 ppm relative to control; assay type: functional; design: scale not given: the % may be the effect or the level left; procedure, shortened: as §1
Eimeria mitis [13] = experiment: Anticococcidal activity against Eimeria mitis in Chick assessed as reduction in oocyte at 6.25 ppm relative to control; assay type: functional; design: scale not given: the % may be the effect or the level left; procedure, shortened: as §1
Eimeria maxima [14] = experiment: Anticococcidal activity against Eimeria maxima in Chick assessed as reduction in oocyte at 3.13 ppm relative to control; assay type: functional; design: scale not given: the % may be the effect or the level left; procedure, shortened: as §1
Eimeria acervulina [15] = experiment: Anticococcidal activity against Eimeria acervulina in Chick assessed as reduction in oocyte at 12.5 ppm relative to control; assay type: functional; design: scale not given: the % may be the effect or the level left; procedure, shortened: as §1
Eimeria mitis [16] = experiment: Anticococcidal activity against Eimeria mitis in Chick assessed as reduction in oocyte at 12.5 ppm relative to control; assay type: functional; design: scale not given: the % may be the effect or the level left; procedure, shortened: as §1
Eimeria acervulina [17] = experiment: Anticococcidal activity against Eimeria acervulina in Chick assessed as reduction in oocyte at 3.13 ppm relative to control; assay type: functional; design: scale not given: the % may be the effect or the level left; procedure, shortened: as §1
Eimeria tenella [18] = experiment: Anticococcidal activity against Eimeria tenella in Chick assessed as reduction in oocyte at 3.13 ppm relative to control; assay type: functional; design: scale not given: the % may be the effect or the level left; procedure, shortened: as §1
Eimeria tenella [19] = experiment: Anticococcidal activity against Eimeria tenella in Chick assessed as reduction in oocyte at 12.5 ppm relative to control; assay type: functional; design: scale not given: the % may be the effect or the level left; procedure, shortened: as §1
Eimeria mitis [20] = experiment: Anticococcidal activity against Eimeria mitis in Chick assessed as reduction in oocyte at 3.13 ppm relative to control; assay type: functional; design: scale not given: the % may be the effect or the level left; procedure, shortened: as §1
Eimeria maxima [21] = experiment: Anticococcidal activity against Eimeria maxima in Chick assessed as reduction in oocyte at 12.5 ppm relative to control; assay type: functional; design: scale not given: the % may be the effect or the level left; procedure, shortened: as §1
[22] = biological target: cGMP-dependent protein kinase (Eimeria tenella) (UniProt Q8MMZ8); experiment: Inhibition of Eimeria tenella cGMP-dependent protein kinase at 100 nM by Ten_K assay
Eimeria mitis [23] = experiment: Anticococcidal activity against Eimeria mitis in Chick assessed as reduction in oocyte at 50 ppm relative to control; assay type: functional; design: scale not given: the % may be the effect or the level left; procedure, shortened: as §1
Eimeria tenella [24] = experiment: Anticococcidal activity against Eimeria tenella in Chick assessed as reduction in oocyte at 50 ppm relative to control; assay type: functional; design: scale not given: the % may be the effect or the level left; procedure, shortened: as §1
Eimeria maxima [25] = experiment: Anticococcidal activity against Eimeria maxima in Chick assessed as reduction in oocyte at 50 ppm relative to control; assay type: functional; design: scale not given: the % may be the effect or the level left; procedure, shortened: as §1
Eimeria acervulina [26] = experiment: Anticococcidal activity against Eimeria acervulina in Chick assessed as reduction in oocyte at 50 ppm relative to control; assay type: functional; design: scale not given: the % may be the effect or the level left; procedure, shortened: as §1

cGMP-dependent protein kinase, sequence (Q8MMZ8 whole entry): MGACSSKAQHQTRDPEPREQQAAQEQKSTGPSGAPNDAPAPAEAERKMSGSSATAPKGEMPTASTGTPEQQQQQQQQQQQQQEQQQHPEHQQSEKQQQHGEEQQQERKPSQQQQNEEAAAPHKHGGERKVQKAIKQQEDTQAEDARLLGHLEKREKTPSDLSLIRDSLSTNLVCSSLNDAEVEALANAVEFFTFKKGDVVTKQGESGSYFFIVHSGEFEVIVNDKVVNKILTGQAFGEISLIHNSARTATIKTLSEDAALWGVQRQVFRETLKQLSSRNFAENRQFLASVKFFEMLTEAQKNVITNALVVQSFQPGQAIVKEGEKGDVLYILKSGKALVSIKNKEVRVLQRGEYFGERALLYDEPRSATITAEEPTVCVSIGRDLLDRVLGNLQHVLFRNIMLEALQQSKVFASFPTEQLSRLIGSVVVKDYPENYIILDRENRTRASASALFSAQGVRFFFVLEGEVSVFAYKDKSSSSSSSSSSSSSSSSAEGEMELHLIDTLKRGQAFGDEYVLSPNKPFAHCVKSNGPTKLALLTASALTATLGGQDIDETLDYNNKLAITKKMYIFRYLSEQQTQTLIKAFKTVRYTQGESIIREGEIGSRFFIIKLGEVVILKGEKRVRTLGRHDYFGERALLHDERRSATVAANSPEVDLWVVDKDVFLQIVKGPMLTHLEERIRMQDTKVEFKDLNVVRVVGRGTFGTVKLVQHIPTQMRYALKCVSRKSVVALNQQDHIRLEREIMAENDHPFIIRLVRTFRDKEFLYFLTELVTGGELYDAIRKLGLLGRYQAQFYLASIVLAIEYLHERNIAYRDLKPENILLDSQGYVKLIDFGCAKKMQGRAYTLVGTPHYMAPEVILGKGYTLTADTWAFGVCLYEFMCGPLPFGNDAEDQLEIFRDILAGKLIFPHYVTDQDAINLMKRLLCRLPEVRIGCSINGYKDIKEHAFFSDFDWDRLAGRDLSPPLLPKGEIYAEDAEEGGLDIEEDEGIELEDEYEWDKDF
cGMP-dependent protein kinase (Eimeria tenella), sequence (Q8MMZ8 2-1003 limits assumed): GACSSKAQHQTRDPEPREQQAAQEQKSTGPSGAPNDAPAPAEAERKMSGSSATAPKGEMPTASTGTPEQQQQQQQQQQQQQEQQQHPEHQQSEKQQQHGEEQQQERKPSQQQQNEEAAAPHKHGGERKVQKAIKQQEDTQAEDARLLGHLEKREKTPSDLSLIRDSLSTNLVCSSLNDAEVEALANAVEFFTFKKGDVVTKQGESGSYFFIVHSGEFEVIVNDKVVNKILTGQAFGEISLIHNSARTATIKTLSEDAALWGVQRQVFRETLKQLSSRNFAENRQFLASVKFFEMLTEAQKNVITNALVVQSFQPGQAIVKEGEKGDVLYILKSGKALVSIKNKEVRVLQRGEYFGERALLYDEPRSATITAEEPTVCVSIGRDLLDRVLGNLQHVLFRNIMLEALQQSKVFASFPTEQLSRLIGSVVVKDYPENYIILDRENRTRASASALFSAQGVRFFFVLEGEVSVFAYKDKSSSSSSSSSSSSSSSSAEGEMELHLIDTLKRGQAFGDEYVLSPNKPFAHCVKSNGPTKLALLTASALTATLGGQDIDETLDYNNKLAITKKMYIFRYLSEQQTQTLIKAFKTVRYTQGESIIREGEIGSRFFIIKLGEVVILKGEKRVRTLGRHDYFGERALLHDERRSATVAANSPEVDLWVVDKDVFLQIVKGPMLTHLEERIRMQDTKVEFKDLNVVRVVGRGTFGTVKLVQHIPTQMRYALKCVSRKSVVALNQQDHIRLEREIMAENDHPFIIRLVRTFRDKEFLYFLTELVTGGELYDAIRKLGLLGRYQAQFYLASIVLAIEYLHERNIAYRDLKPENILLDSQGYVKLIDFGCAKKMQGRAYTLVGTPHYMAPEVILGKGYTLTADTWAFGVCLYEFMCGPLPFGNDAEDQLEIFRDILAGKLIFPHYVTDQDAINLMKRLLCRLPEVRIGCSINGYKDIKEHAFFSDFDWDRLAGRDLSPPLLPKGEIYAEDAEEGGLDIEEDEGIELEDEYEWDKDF

| IC50 [3] | Compound | Activity (Eimeria acervulina [2]) | Activity (Eimeria mitis [4]) | Activity (Eimeria acervulina [5]) | Activity (Eimeria maxima [8]) | Activity (Eimeria maxima [9]) | Activity (Eimeria tenella [10]) | Activity (Eimeria tenella [12]) | Activity (Eimeria mitis [13]) | Activity (Eimeria acervulina [15]) | Activity (Eimeria mitis [16]) | Activity (Eimeria tenella [19]) | Activity (Eimeria maxima [21]) | further results |
| --- | --- | --- | --- | --- | --- | --- | --- | --- | --- | --- | --- | --- | --- | --- |
| 0.23 nM | CN(C)Cc1ccn2c(-c3nc(N)ncc3F)c(-c3ccc(F)cc3)nc2c1 | 100% | 50% | 50% | <50% | 100% | 80% | 80% | <50% | – | – | – | – | Activity (Eimeria maxima [1]): <50%; Activity (Eimeria mitis [6]): <50%; Activity (Eimeria acervulina [7]): 100%; Activity (Eimeria tenella [11]): 80% |
| 0.52 nM | CN(C)Cc1ccn2c(-c3ccnc(N)n3)c(-c3c(F)cc(F)cc3F)nc2c1 | 80% | <50% | 50% | 50% | 100% | 80% | <50% | 50% | 80% | <50% | 80% | 80% | Activity (Eimeria maxima [14]): 80%; Activity (Eimeria acervulina [17]): <50%; Activity (Eimeria tenella [18]): 50%; Activity (Eimeria mitis [20]): 50% |
| 0.06 nM | CN(C)Cc1ccn2c(-c3ccnc(NCc4c(F)cccc4F)n3)c(-c3ccc(F)cc3)nc2c1 | <50% | 80% | <50% | 50% | 80% | 50% | <50% | <50% | <50% | <50% | <50% | 80% | – |
| – | CN(C)Cc1ccn2c(-c3ccnc(NS(=O)(=O)Cc4ccccc4)n3)c(-c3ccc(F)cc3)nc2c1 | <50% | <50% | – | – | <50% | <50% | – | – | – | – | – | – | inhibition [22]: 40% |
| 0.09 nM | CN(C)Cc1ccn2c(-c3ccnc(NCc4cccc(F)c4)n3)c(-c3ccc(F)cc3)nc2c1 | 80% | 50% | <50% | <50% | 80% | 50% | <50% | <50% | 50% | <50% | <50% | 80% | – |
| 2.14 nM | CCCCNc1nccc(-c2c(-c3ccc(F)cc3)nc3cc(CN(C)C)ccn23)n1 | – | – | – | – | – | – | – | – | – | – | – | – | Activity (Eimeria mitis [23]): <50%; Activity (Eimeria tenella [24]): <50%; Activity (Eimeria maxima [25]): <50%; Activity (Eimeria acervulina [26]): <50% |
| 0.3 nM | CN(C)Cc1ccn2c(-c3ccnc(NCCO)n3)c(-c3ccc(F)cc3)nc2c1 | 80% | 80% | <50% | 50% | 80% | 80% | <50% | <50% | <50% | <50% | 50% | 80% | – |
| 0.22 nM | CN(C)Cc1ccn2c(-c3ccnc(NC4CCC4)n3)c(-c3ccc(F)cc3)nc2c1 | 80% | 80% | <50% | 50% | 80% | 80% | 80% | <50% | 80% | 50% | 80% | 80% | – |
| 0.25 nM | COCCNc1nccc(-c2c(-c3ccc(F)cc3)nc3cc(CN(C)C)ccn23)n1 | 80% | <50% | <50% | 50% | 80% | 80% | <50% | <50% | 80% | <50% | 80% | 80% | – |

| Compound | IC50 [3] | Activity (Eimeria acervulina [2]) | Activity (Eimeria mitis [4]) | Activity (Eimeria acervulina [5]) | Activity (Eimeria maxima [8]) | Activity (Eimeria maxima [9]) | Activity (Eimeria tenella [10]) | Activity (Eimeria tenella [12]) | Activity (Eimeria mitis [13]) | Activity (Eimeria acervulina [15]) | Activity (Eimeria mitis [16]) | Activity (Eimeria tenella [19]) | Activity (Eimeria maxima [21]) | further results |
| --- | --- | --- | --- | --- | --- | --- | --- | --- | --- | --- | --- | --- | --- | --- |
| CN(C)Cc1ccn2c(-c3ccnc(N)n3)c(-c3ccc(F)cc3)nc2c1 | 0.23 nM | 80% | 80% | <50% | 80% | 80% | 80% | <50% | <50% | <50% | 80% | 80% | 80% | – |

— ChEMBL document CHEMBL1139934, “Synthesis and biological activity of imidazopyridine anticoccidial agents: part I” (Eur J Med Chem, 2007)
